How the values were obtained:
[1] = target: T1, ATP-dependent translocase ABCB1 (Homo sapiens, UniProt P08183); experiment: Ratio of rhodamine123 uptake in MDR1 transfected cells vs parental L5178Y cells at 30 uM; format: functional, cell-based; details: mouse
How it was run: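 Fluorescence activity ratio at 30 µM compound. L5178Y parental and L5178YvMDR cells (2 × 10⁶/mL, serum-free McCoy's 5A) preincubated 10 min at room temperature with compound, then rhodamine 123 (5.2 µM final) added for 20 min at 37 °C. After two PBS washes, 1 × 10⁴ cells read by flow cytometry. Ratio calculated from uptake in treated versus untreated control cells. Mean of two determinations.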

[2] = target: T1, ATP-dependent translocase ABCB1; experiment: Inhibition of P-glycoprotein
How it was run: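 Rhodamine 123 uptake in L5178YvMDR mouse T-lymphoma cells and the parental line, 2 × 10⁶ cells/mL in serum-free McCoy's 5A. Compound preincubated 10 min at room temperature, then rhodamine 123 (5.2 µM final) added for 20 min at 37 °C. Cells washed twice in PBS and 1 × 10⁴ cells read by flow cytometry. IC50 taken from sigmoidal curve of fluorescence activity ratio versus concentration. Mean of two determinations.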

[3] = tested on: L5178Y; experiment: Cytotoxicity against mouse L5178Y cell line; format: functional, cell-based
How it was run: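 MTT assay on L5178Y mouse T-lymphoma parental cells or the L5178YvMDR (mdr1-transfected) subline. Compound-treated cells cultured 48 h at 37 °C under 5% CO2. MTT added (0.5 mg/mL final) for another 4 h at 37 °C. Formazan dissolved in 10% SDS in 0.01 M HCl overnight, then absorbance read. Absorbance corrected for cell control and compound, IC50 taken from sigmoidal curve. Mean of two determinations.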

T1 sequence (P08183 whole entry): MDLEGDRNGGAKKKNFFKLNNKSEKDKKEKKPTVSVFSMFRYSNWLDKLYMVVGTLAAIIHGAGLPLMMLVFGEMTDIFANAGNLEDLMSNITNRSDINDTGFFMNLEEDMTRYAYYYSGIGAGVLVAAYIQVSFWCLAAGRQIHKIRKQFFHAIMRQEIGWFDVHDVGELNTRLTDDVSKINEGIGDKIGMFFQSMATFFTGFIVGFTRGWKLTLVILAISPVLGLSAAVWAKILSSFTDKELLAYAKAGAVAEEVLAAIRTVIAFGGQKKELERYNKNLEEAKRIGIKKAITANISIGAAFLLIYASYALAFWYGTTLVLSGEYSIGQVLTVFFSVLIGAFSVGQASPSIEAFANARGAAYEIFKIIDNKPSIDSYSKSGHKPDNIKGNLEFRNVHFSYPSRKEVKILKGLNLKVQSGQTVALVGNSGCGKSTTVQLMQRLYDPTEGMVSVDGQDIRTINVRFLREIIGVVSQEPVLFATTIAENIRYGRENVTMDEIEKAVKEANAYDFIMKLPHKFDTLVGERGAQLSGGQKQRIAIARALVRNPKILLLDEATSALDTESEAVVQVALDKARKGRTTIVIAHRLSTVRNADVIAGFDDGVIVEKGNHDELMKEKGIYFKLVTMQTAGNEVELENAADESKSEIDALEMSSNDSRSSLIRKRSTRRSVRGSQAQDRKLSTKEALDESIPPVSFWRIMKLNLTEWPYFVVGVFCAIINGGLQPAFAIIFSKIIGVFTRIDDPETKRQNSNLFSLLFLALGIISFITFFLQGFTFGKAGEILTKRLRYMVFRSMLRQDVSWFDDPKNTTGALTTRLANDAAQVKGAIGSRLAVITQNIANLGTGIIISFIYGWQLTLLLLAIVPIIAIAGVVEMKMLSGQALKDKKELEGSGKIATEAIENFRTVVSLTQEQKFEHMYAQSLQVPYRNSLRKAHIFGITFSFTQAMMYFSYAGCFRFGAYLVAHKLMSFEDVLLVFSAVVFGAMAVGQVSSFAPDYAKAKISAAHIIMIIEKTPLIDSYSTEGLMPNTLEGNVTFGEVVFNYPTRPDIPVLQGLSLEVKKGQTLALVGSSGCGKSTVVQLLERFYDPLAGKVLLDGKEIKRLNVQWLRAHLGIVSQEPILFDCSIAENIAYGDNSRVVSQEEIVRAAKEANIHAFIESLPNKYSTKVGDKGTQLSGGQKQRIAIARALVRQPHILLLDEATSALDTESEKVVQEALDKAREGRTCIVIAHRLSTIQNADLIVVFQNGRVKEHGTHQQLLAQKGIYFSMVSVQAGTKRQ

OC[C@]12C3C4C1N(Cc1ccccc1)C1C(C(N3Cc3ccccc3)[C@]1(CO)[C@H]4c1ccccc1)[C@H]2c1ccccc1
Ratio [1]: 26.5
IC50 [2]: < 1 µM
IC50 [3]: 11.9 µM

CC(C)(C)OC(=O)N1C2C3C4N(C(=O)OC(C)(C)C)C5C(C1[C@]5(CO)[C@H]3c1ccccc1)[C@@H](c1ccccc1)[C@@]24CO
Ratio [1]: 33
IC50 [2]: 6.1 µM
IC50 [3]: 2.5 µM

COC(=O)N1C2C3C4N(C(=O)OC)C5C(C1[C@]5(CO)[C@H]3c1ccccc1)[C@@H](c1ccccc1)[C@@]24CO
Ratio [1]: 21.6
IC50 [2]: 3.8 µM

O=C(Oc1ccccc1)N1C2C3C4N(C(=O)Oc5ccccc5)C5C(C1[C@]5(CO)[C@H]3c1ccccc1)[C@@H](c1ccccc1)[C@@]24CO
Ratio [1]: 30.8
IC50 [2]: < 1 µM
IC50 [3]: 12.7 µM

CN1C2C3C4N(C)C5C(C1[C@]5(CO)[C@H]3c1ccccc1)[C@@H](c1ccccc1)[C@@]24CO
Ratio [1]: 34.3
IC50 [2]: 17.6 µM
IC50 [3]: 7.1 µM

— ChEMBL document CHEMBL1147656, “Biological evaluation of bishydroxymethyl-substituted cage dimeric 1,4-dihydropyridines as a novel class of p-glycoprotein modulating agents in cancer cells” (J Med Chem, 2006)
